Values after ≈ are worked out from the molar mass of the structure shown.
How the values were obtained:
Assay type in all cases: functional
[1] = tested on: Acinetobacter baumannii; assay: Antimicrobial activity against Acinetobacter baumannii isolate 1 at pH 7.2
Outline: (§1)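 MIC by agar dilution on Mueller-Hinton agar under standard conditions (pH 7.2), against isolates with characterized gyrA/parC genes. Agar pH was checked after solidifying. Plates for both drugs were prepared the same day from freshly made media, and MICs were determined simultaneously with the pH 5.8 set.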

[2] = tested on: Acinetobacter baumannii; assay: Antimicrobial activity against Acinetobacter baumannii isolate 3 at pH 7.2; outline: as §1
[3] = tested on: Acinetobacter baumannii; assay: Antimicrobial activity against Acinetobacter baumannii isolate 6 at pH 7.2
Outline: (§2)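 Agar dilution MIC on Mueller-Hinton agar under standard conditions (pH 7.2). Antibiotic-containing plates were made the same day from freshly prepared medium. Agar pH was checked after solidifying. Both fluoroquinolones were tested simultaneously against A. baumannii isolates with characterized gyrA/parC genes. MICs are in μg/ml.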

[4] = tested on: Acinetobacter baumannii; assay: Antimicrobial activity against Acinetobacter baumannii isolate 11 at pH 7.2; outline: as §1
[5] = tested on: Acinetobacter baumannii; assay: Antimicrobial activity against Acinetobacter baumannii isolate 15 at pH 7.2; outline: as §1
[6] = tested on: Acinetobacter baumannii; assay: Antimicrobial activity against Acinetobacter baumannii isolate 18 at pH 7.2; outline: as §1
[7] = tested on: Acinetobacter baumannii; assay: Antimicrobial activity against Acinetobacter baumannii isolate 21 harboring GyrA Ser83-Leu mutation at pH 7.2; outline: as §1
[8] = tested on: Acinetobacter baumannii; assay: Antimicrobial activity against Acinetobacter baumannii isolate 32 harboring GyrA Ser83-Leu mutation at pH 7.2
Outline: (§3)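 Agar dilution MIC on Mueller-Hinton agar. For the acidic condition, HCl was added to bring the agar to pH 5.8 before pouring the antibiotic plates, and the pH was checked after the agar set. The standard condition was pH 7.2. Both drugs' plates were made the same day from fresh medium, and MICs were read at the same time.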

[9] = tested on: Acinetobacter baumannii; assay: Antimicrobial activity against Acinetobacter baumannii isolate 35 harboring GyrA Ser83-Leu mutation at pH 7.2; outline: as §3
[10] = tested on: Acinetobacter baumannii; assay: Antimicrobial activity against Acinetobacter baumannii isolate 38 harboring GyrA Ser83-Leu mutation at pH 7.2; outline: as §3
[11] = tested on: Acinetobacter baumannii; assay: Antimicrobial activity against Acinetobacter baumannii isolate 41 harboring GyrA Ser83-Leu mutation at pH 7.2; outline: as §3
[12] = tested on: Acinetobacter baumannii; assay: Antimicrobial activity against Acinetobacter baumannii isolate 44 harboring GyrA Ser83-Leu and ParC Glu84-Lys mutation at pH 7.2; outline: as §3
[13] = tested on: Acinetobacter baumannii; assay: Antimicrobial activity against Acinetobacter baumannii isolate 48 harboring GyrA Ser83-Leu and ParC Ser80-Leu mutation at pH 7.2; outline: as §3
[14] = tested on: Acinetobacter baumannii; assay: Antimicrobial activity against Acinetobacter baumannii isolate 57 harboring GyrA Ser83-Leu and ParC Ser80-Phe mutation at pH 7.2; outline: as §2
[15] = tested on: Acinetobacter baumannii; assay: Antimicrobial activity against Acinetobacter baumannii isolate 58 harboring GyrA Ser83-Leu and ParC Ser80-Leu mutation at pH 7.2; outline: as §2
[16] = tested on: Acinetobacter baumannii; assay: Antimicrobial activity against Acinetobacter baumannii isolate 66 harboring GyrA Ser83-Leu mutation at pH 7.2; outline: as §2
[17] = tested on: Acinetobacter baumannii; assay: Antimicrobial activity against adeB overexpressing Acinetobacter baumannii isolate 67 harboring GyrA Ser83-Leu and ParC Ser80-Leu mutation at pH 7.2; outline: as §2
[18] = tested on: Acinetobacter baumannii; assay: Antimicrobial activity against Acinetobacter baumannii isolate 1 at pH 5.8
Outline: (§4)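 MIC by agar dilution on Mueller-Hinton agar acidified to pH 5.8 with HCl before antibiotic-containing plates were poured. Agar pH was rechecked once the agar had solidified. Isolates had characterized gyrA/parC genes. Plates for both drugs were made the same day from fresh media, and MICs were read in parallel with the standard-pH set.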

[19] = tested on: Acinetobacter baumannii; assay: Antimicrobial activity against Acinetobacter baumannii isolate 4 at pH 5.8
Outline: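 Agar dilution MIC on Mueller-Hinton agar acidified with HCl before pouring antibiotic plates; agar pH checked after setting. Isolate has characterized gyrA/parC genes. Plates made the same day from fresh medium, and both drugs tested at the same time. Read-out: MIC (μg/ml).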

[20] = tested on: Acinetobacter baumannii; assay: Antimicrobial activity against Acinetobacter baumannii isolate 5 at pH 5.8; outline: as §3
[21] = tested on: Acinetobacter baumannii; assay: Antimicrobial activity against Acinetobacter baumannii isolate 6 at pH 5.8
Outline: (§5)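 Agar dilution MIC on Mueller-Hinton agar acidified to pH 5.8 with HCl before the antibiotic-containing plates were poured. Agar pH was checked after solidifying. Plates were made the same day from fresh medium. Both fluoroquinolones were tested simultaneously against A. baumannii isolates with characterized gyrA/parC genes. MICs are in μg/ml.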

[22] = tested on: Acinetobacter baumannii; assay: Antimicrobial activity against Acinetobacter baumannii isolate 9 at pH 5.8; outline: as §5
[23] = tested on: Acinetobacter baumannii; assay: Antimicrobial activity against Acinetobacter baumannii isolate 10 at pH 5.8; outline: as §4
[24] = tested on: Acinetobacter baumannii; assay: Antimicrobial activity against Acinetobacter baumannii isolate 13 at pH 5.8; outline: as §4
[25] = tested on: Acinetobacter baumannii; assay: Antimicrobial activity against Acinetobacter baumannii isolate 18 at pH 5.8; outline: as §4
[26] = tested on: Acinetobacter baumannii; assay: Antimicrobial activity against Acinetobacter baumannii isolate 22 harboring GyrA Ser83-Leu mutation at pH 5.8; outline: as §4
[27] = tested on: Acinetobacter baumannii; assay: Antimicrobial activity against Acinetobacter baumannii isolate 28 harboring GyrA Ser83-Leu mutation at pH 5.8; outline: as §4
[28] = tested on: Acinetobacter baumannii; assay: Antimicrobial activity against Acinetobacter baumannii isolate 30 harboring GyrA Ser83-Leu mutation at pH 5.8; outline: as §4
[29] = tested on: Acinetobacter baumannii; assay: Antimicrobial activity against Acinetobacter baumannii isolate 32 harboring GyrA Ser83-Leu mutation at pH 5.8; outline: as §3
[30] = tested on: Acinetobacter baumannii; assay: Antimicrobial activity against Acinetobacter baumannii isolate 37 harboring GyrA Ser83-Leu mutation at pH 5.8; outline: as §3
[31] = tested on: Acinetobacter baumannii; assay: Antimicrobial activity against Acinetobacter baumannii isolate 39 harboring GyrA Ser83-Leu mutation at pH 5.8; outline: as §3
[32] = tested on: Acinetobacter baumannii; assay: Antimicrobial activity against Acinetobacter baumannii isolate 43 harboring GyrA Ser83-Leu mutation at pH 5.8; outline: as §3
[33] = tested on: Acinetobacter baumannii; assay: Antimicrobial activity against Acinetobacter baumannii isolate 45 harboring GyrA Ser83-Leu and ParC Ser80-Leu mutation at pH 5.8; outline: as §3
[34] = tested on: Acinetobacter baumannii; assay: Antimicrobial activity against Acinetobacter baumannii isolate 46 harboring GyrA Ser83-Leu and ParC Ser80-Leu mutation at pH 5.8; outline: as §3
[35] = tested on: Acinetobacter baumannii; assay: Antimicrobial activity against Acinetobacter baumannii isolate 47 harboring GyrA Ser83-Leu and ParC Ser80-Phe mutation at pH 5.8; outline: as §3
[36] = tested on: Acinetobacter baumannii; assay: Antimicrobial activity against Acinetobacter baumannii isolate 52 harboring GyrA Ser83-Leu and ParC Ser80-Leu mutation at pH 5.8; outline: as §3
[37] = tested on: Acinetobacter baumannii; assay: Antimicrobial activity against Acinetobacter baumannii isolate 56 harboring GyrA Ser83-Leu and ParC Ser80-Leu mutation at pH 5.8; outline: as §5
[38] = tested on: Acinetobacter baumannii; assay: Antimicrobial activity against Acinetobacter baumannii isolate 59 harboring GyrA Ser83-Leu and ParC Glu84-Lys mutation at pH 5.8; outline: as §5
[39] = tested on: Acinetobacter baumannii; assay: Antimicrobial activity against Acinetobacter baumannii isolate 61 harboring GyrA Ser83-Leu and ParC Ser80-Leu mutation at pH 5.8; outline: as §5
[40] = tested on: Acinetobacter baumannii; assay: Antimicrobial activity against Acinetobacter baumannii isolate 62 harboring GyrA Ser83-Leu and ParC Ser80-Leu mutation at pH 5.8; outline: as §5
[41] = tested on: Acinetobacter baumannii; assay: Antimicrobial activity against Acinetobacter baumannii isolate 37 harboring GyrA Ser83-Leu mutation at pH 7.2; outline: as §3

N#Cc1c(N2C[C@@H]3NCCO[C@H]3C2)c(F)cc2c(=O)c(C(=O)O)cn(C3CC3)c12 [FINAFLOXACIN]
MIC [1]: 0.12 µg/mL (≈ 0.301 µM)
MIC [2]: 0.12 µg/mL (≈ 0.301 µM)
MIC [3]: 0.25 µg/mL (≈ 0.628 µM)
MIC [4]: 0.25 µg/mL (≈ 0.628 µM)
MIC [5]: 1 µg/mL (≈ 2.51 µM)
MIC [6]: 1 µg/mL (≈ 2.51 µM)
MIC [7]: 1 µg/mL (≈ 2.51 µM)
MIC [8]: 16 µg/mL (≈ 40.2 µM)
MIC [9]: 16 µg/mL (≈ 40.2 µM)
MIC [10]: 16 µg/mL (≈ 40.2 µM)
MIC [11]: 16 µg/mL (≈ 40.2 µM)
MIC [12]: 16 µg/mL (≈ 40.2 µM)
MIC [13]: 16 µg/mL (≈ 40.2 µM)
MIC [14]: 32 µg/mL (≈ 80.3 µM)
MIC [15]: 64 µg/mL (≈ 161 µM)
MIC [16]: 16 µg/mL (≈ 40.2 µM)
MIC [17]: 64 µg/mL (≈ 161 µM)
MIC [18]: 0.06 µg/mL (≈ 0.151 µM)
MIC [19]: 0.03 µg/mL (≈ 0.0753 µM)
MIC [20]: 0.06 µg/mL (≈ 0.151 µM)
MIC [21]: 0.06 µg/mL (≈ 0.151 µM)
MIC [22]: 0.12 µg/mL (≈ 0.301 µM)
MIC [23]: 0.12 µg/mL (≈ 0.301 µM)
MIC [24]: 0.12 µg/mL (≈ 0.301 µM)
MIC [25]: 0.12 µg/mL (≈ 0.301 µM)
MIC [26]: 1 µg/mL (≈ 2.51 µM)
MIC [27]: 1 µg/mL (≈ 2.51 µM)
MIC [28]: 0.5 µg/mL (≈ 1.26 µM)
MIC [29]: 1 µg/mL (≈ 2.51 µM)
MIC [30]: 2 µg/mL (≈ 5.02 µM)
MIC [31]: 2 µg/mL (≈ 5.02 µM)
MIC [32]: 2 µg/mL (≈ 5.02 µM)
MIC [33]: 2 µg/mL (≈ 5.02 µM)
MIC [34]: 2 µg/mL (≈ 5.02 µM)
MIC [35]: 4 µg/mL (≈ 10 µM)
MIC [36]: 2 µg/mL (≈ 5.02 µM)
MIC [37]: 4 µg/mL (≈ 10 µM)
MIC [38]: 8 µg/mL (≈ 20.1 µM)
MIC [39]: 8 µg/mL (≈ 20.1 µM)
MIC [40]: 8 µg/mL (≈ 20.1 µM)
MIC [41]: 16 µg/mL (≈ 40.2 µM)
